Test results taken from ChEMBL document CHEMBL1141177, “The novel L- and D-amino acid derivatives of hydroxyurea and hydantoins: synthesis, X-ray crystal structure study, and cytostatic and antiviral activity evaluations” (J Med Chem, 2005).
Values after ≈ are worked out from the molar mass of the structure shown.

Tests used:
Cytomegalovirus [1] = assay: Effective concentration of the compound to reduce plaque-formation of Cytomegalovirus davis strain in human embryonic lungcell cultures; format: functional, organism-based; settings: Human betaherpesvirus 5
How it was run: (§1)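 Plaque reduction assay in human embryonic lung (HEL) cell cultures, virus input 100 plaque forming units. Viruses: CMV strains AD-169 and Davis, VZV TK+ strain OKA and TK− strain 07/1. EC50 is the concentration that reduces virus plaque formation by 50%.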

HEL [2] = assay: Minimum cytotoxic concentration of compound that causes alteration of cell morphology in human embryonic lung cells; format: functional
How it was run: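 Human embryonic lung (HEL) cells were examined microscopically. MCC is the minimum concentration that causes a detectable alteration of cell morphology.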

[3] = Effective concentration required to reduce plaque formation by AD-169 strain of CMV virus in Human embryonic lung cells; format: functional, cell-based; how it was run: as §1
[4] = Effective concentration required to reduce plaque formation by Davis strain of CMV virus in Human embryonic lung cells; format: functional, cell-based; how it was run: as §1
Cytomegalovirus [5] = assay: Effective concentration to reduce plaque formation of Cytomegalovirus AD-169 strain in human embryonic lung cell cultures; format: functional, organism-based; settings: Human betaherpesvirus 5, lung; how it was run: as §1
HEL [6] = assay: Cytotoxic concentration to reduce the 50% cell growth of human embryonic lung cells; format: functional
MCF7 = assay: Inhibition of breast carcinoma cell line (MCF-7) growth; format: functional, cell-based; settings: Homo sapiens
How it was run: (§2)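 Monolayers in DMEM with 10% FBS, 2 mM L-glutamine, penicillin/streptomycin, 37 °C, 5% CO2. Cells seeded on day 0, then compounds added in 5- and 10-fold dilutions (10^-8–10^-4 M) for 72 h. MTT read-out at 570 nm. Percent growth calculated relative to time-zero and untreated OD. Quadruplicates in three experiments; IC50 by linear interpolation, highest concentration reported as ">" when not reached.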

L1210 = assay: Inhibition of murine leukemia cells (L1210) growth; format: functional, cell-based; settings: Mus musculus
WI-38 = assay: Inhibition of normal human fibroblast cell line (WI 38) growth; format: functional, cell-based; how it was run: as §2
MIA PaCa-2 = assay: Inhibition of pancreatic carcinoma cell line (MiaPaCa-2) growth; format: functional, cell-based; settings: Homo sapiens; how it was run: as §2
HEp-2 = assay: Inhibition of laryngeal carcinoma cell line (Hep-2) growth; format: functional, cell-based; settings: Homo sapiens; how it was run: as §2
MOLT-4 = assay: Inhibition of human T-lymphocyte cell line (Molt4/C8) growth; format: functional, cell-based
SW-620 = assay: Inhibition of colon carcinoma cell line (SW 620) growth; format: functional, cell-based; settings: Homo sapiens; how it was run: as §2
Human alphaherpesvirus 3 [7] = assay: Effective concentration of compound required to reduce plaque formation by OKA strain of thymidine kinase positive VZ virus TK+ in human embryonic lung cells; format: functional, organism-based; settings: Human alphaherpesvirus 3, lung
Human alphaherpesvirus 3 [8] = assay: Reduction of plaque formation by VZV07/1 strain of thymidine kinase(TK-) deficient VZ virus in human embryonic lung cells; format: functional, organism-based; settings: Human alphaherpesvirus 3, lung
HeLa = assay: Inhibition of cervical carcinoma cell line (HeLa) growth; format: functional, cell-based; settings: Homo sapiens; how it was run: as §2
[9] = Homo sapiens, HEL, read-out: CC50

Row | SMILES | EC50 (Cytomegalovirus [1]) [mg/L] | MCC (HEL [2]) [µg/mL] | EC50 [3] [mg/L] | EC50 [4] [mg/L] | EC50 (Cytomegalovirus [5]) [mg/L] | CC50 (HEL [6]) [mg/L] | CC50 (HEL [6]; [9]) [mg/L] | IC50 (MCF7) [µM] | IC50 (L1210) [µM] | IC50 (WI-38) [µM] | IC50 (MIA PaCa-2) [µM] | IC50 (HEp-2) [µM] | IC50 (MOLT-4) [µM] | IC50 (SW-620) [µM] | EC50 (Human alphaherpesvirus 3 [7]) [mg/L] | EC50 (Human alphaherpesvirus 3 [8]) [mg/L] | IC50 (HeLa) [µM]
1 | Nc1nc2c(ncn2COC(CO)CO)c(=O)[nH]1 [GANCICLOVIR] | 0.34 (≈ 1.33 µM) | > 400 | 0.24 (≈ 0.94 µM) | 0.34 (≈ 1.33 µM) | 0.24 (≈ 0.94 µM) |  |  |  |  |  |  |  |  |  |  |  | 
2 | Nc1ccn(C[C@@H](CO)OCP(=O)(O)O)c(=O)n1.O.O [CIDOFOVIR] | 0.13 | > 400 | 0.13 | 0.13 | 0.13 | 21.3 | 21.3 |  |  |  |  |  |  |  |  |  | 
3 | O=C1NC(c2ccccc2)C(=O)N1Cc1ccccc1 (stereo unspecified) |  | 100 | 7.6 (≈ 28.5 µM) | 4 (≈ 15 µM) |  |  | 12.5 (≈ 46.9 µM) | 3.3 | > 200 | 78.9 | 68.9 | 82.9 | > 200 | 96.8 | 15 (≈ 56.3 µM) | 11 (≈ 41.3 µM) | > 100
